# Experimental data from ChEMBL document CHEMBL1671789, “Evaluation of quinazoline analogues as glucocerebrosidase inhibitors with chaperone activity” (J Med Chem, 2011).
# Calls of active or inactive are those of the source.
# How the values were obtained:
# [1] = Inhibition of alpha-galactosidase
# [2] = tested on: T1, Lysosomal acid glucosylceramidase (Homo sapiens), P04062 [N409S]; assay: Activity at recombinant Gcase N370S mutant in human spleen homogenates assessed as hydrolysis of 4-MU-beta-D-glucose at 50 uM; format: tissue-based
# T1 sequence (whole entry): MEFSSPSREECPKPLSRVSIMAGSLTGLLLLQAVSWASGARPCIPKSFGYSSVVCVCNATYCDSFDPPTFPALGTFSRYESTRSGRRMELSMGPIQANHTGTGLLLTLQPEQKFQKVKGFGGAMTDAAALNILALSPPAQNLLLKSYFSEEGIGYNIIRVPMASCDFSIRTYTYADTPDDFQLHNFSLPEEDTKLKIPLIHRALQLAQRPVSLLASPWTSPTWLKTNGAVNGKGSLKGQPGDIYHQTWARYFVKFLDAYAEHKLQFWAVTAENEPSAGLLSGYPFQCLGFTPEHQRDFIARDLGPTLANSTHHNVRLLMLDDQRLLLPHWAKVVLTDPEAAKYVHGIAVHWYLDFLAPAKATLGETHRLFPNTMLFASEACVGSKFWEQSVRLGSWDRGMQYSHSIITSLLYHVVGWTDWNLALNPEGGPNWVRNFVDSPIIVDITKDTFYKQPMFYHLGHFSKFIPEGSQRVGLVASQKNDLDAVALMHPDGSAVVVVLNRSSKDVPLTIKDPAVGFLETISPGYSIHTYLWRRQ
# In short: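 Enzyme source: human spleen homogenate, 27 μg/well, in 50 mM citric acid/K2PO4 buffer pH 5 with 0.01% Tween20. Compound pin-transferred and preincubated 5 min at room temperature. Substrate 4MU-β-glc at 1 mM final, 45 min at 37 °C. Stopped with 1 M NaOH/1 M glycine pH 10. Fluorescence read at 365 nm excitation, 440 nm emission.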
# [3] = Inhibition of alpha-glucosidase
SMILES,Activity [1],Activity [2],Activity [3]
Cc1ccc(S(=O)(=O)N2CCN(c3nc(C#N)nc4ccccc34)CC2)cc1,inactive,inactive,inactive
Cc1ccc(S(=O)(=O)N2CCN(c3nc(-c4cccs4)cc4ccccc34)CC2)cc1,inactive,inactive,inactive
Cc1ccc(S(=O)(=O)N2CCN(c3nc(-c4cccs4)nc4c3ncn4COC(=O)C(C)(C)C)CC2)cc1,inactive,inactive,inactive
Cc1ccc(S(=O)(=O)N2CCN(c3nc(-c4cccs4)nc4[nH]cnc34)CC2)cc1,inactive,inactive,inactive
CCN1CCN(c2nc(-c3cccs3)nc3ccccc23)CC1,inactive,inactive,inactive
O=S(=O)(c1ccc(C(F)(F)F)cc1)N1CCN(c2nc(-c3cccs3)nc3cc(Cl)ccc23)CC1,inactive,inactive,inactive
O=S(=O)(c1ccc(F)cc1)N1CCN(c2nc(-c3cccs3)nc3cc(Cl)ccc23)CC1,inactive,inactive,inactive
O=S(=O)(c1ccc(F)cc1)N1CCN(c2nc(-c3cccc(Br)c3)nc3ccccc23)CC1,inactive,inactive,inactive
O=S(=O)(c1ccc(OC(F)(F)F)cc1)N1CCN(c2nc(-c3ccccc3)nc3ccccc23)CC1,inactive,,inactive
COc1ccc(S(=O)(=O)N2CCN(c3nc(-c4ccccc4)nc4ccccc34)CC2)cc1,inactive,,inactive
O=S(=O)(c1cc(Cl)cc(Cl)c1)N1CCN(c2nc(-c3cccs3)nc3ccccc23)CC1,inactive,,inactive
O=S(=O)(c1ccccc1Br)N1CCN(c2nc(-c3ccccc3)nc3ccccc23)CC1,inactive,,inactive
O=S(=O)(c1ccc2c(c1)OCCO2)N1CCN(c2nc(-c3cccnc3)nc3ccccc23)CC1,inactive,,inactive
Cc1cc(C)cc(S(=O)(=O)N2CCN(c3nc(-c4cccs4)nc4ccccc34)CC2)c1,inactive,,inactive
Cc1ccc(S(=O)(=O)N2CCN(c3nc(-c4cccs4)nc4cccnc34)CC2)cc1,inactive,,inactive
O=[N+]([O-])c1ccc(S(=O)(=O)N2CCN(c3nc(-c4cccs4)nc4ccccc34)CC2)cc1,inactive,,inactive
O=S(=O)(c1ccc2c(c1)CCCC2)N1CCN(c2nc(-c3cccs3)nc3ccccc23)CC1,inactive,,inactive
CC(=O)c1ccc(S(=O)(=O)N2CCN(c3nc(-c4ccccc4)nc4ccccc34)CC2)cc1,inactive,,inactive
Cc1ccc(S(=O)(=O)N2CCN(c3cc(-c4cccs4)nc4ccccc34)CC2)cc1,inactive,,inactive
O=S(=O)(c1ccccc1C(F)(F)F)N1CCN(c2nc(-c3ccccc3)nc3ccccc23)CC1,inactive,,inactive

SMILES,Activity [1],Activity [2],Activity [3]
NS(=O)(=O)c1ccc(S(=O)(=O)N2CCN(c3nc(-c4cccs4)nc4ccccc34)CC2)cc1,inactive,,inactive
O=[N+]([O-])c1ccccc1S(=O)(=O)N1CCN(c2nc(-c3ccccc3)nc3ccccc23)CC1,inactive,,inactive
O=S(=O)(c1cccc(Cl)c1)N1CCN(c2nc(-c3cccs3)nc3ccccc23)CC1,inactive,,inactive
Cc1ccc(S(=O)(=O)N2CCN(c3nc(-c4ccncc4)nc4ccccc34)CC2)cc1,inactive,,inactive
O=S(=O)(c1ccc2ncsc2c1)N1CCN(c2nc(-c3cccs3)nc3ccccc23)CC1,inactive,,inactive
O=[N+]([O-])c1ccc(S(=O)(=O)N2CCN(c3nc(-c4ccccc4)nc4ccccc34)CC2)cc1,inactive,,inactive
O=S(=O)(c1ccc(F)cc1)N1CCN(c2nc(-c3ccccc3)nc3ccccc23)CC1,inactive,,inactive
O=S(=O)(c1ccc2c(c1)CCCC2)N1CCN(c2nc(-c3ccccc3)nc3ccccc23)CC1,inactive,,inactive
O=S(=O)(c1cccs1)N1CCN(c2nc(-c3cccs3)nc3ccccc23)CC1,inactive,,inactive
Cc1ccc(S(=O)(=O)N2CCCN(c3nc(-c4cccs4)nc4ccccc34)CC2)cc1,inactive,,inactive
O=S(=O)(c1cccc2ccccc12)N1CCN(c2nc(-c3cccs3)nc3ccccc23)CC1,inactive,,inactive
O=[N+]([O-])c1cccc(S(=O)(=O)N2CCN(c3nc(-c4cccs4)nc4ccccc34)CC2)c1,inactive,,inactive
Cc1ccc(S(=O)(=O)N2CCN(c3nc(-c4ccoc4)nc4ccccc34)CC2)cc1,inactive,,inactive
O=S(=O)(c1ccc(C(F)(F)F)cc1)N1CCN(c2nc(-c3cccs3)nc3ccccc23)CC1,inactive,,inactive
Cc1ccc(S(=O)(=O)N2CCN(c3ccnc(-c4cccs4)n3)CC2)cc1,inactive,,inactive
CS(=O)(=O)N1CCN(c2nc(-c3cccs3)nc3ccccc23)CC1,inactive,,inactive
O=S(=O)(c1cccnc1)N1CCN(c2nc(-c3cccs3)nc3ccccc23)CC1,inactive,,inactive
Cc1ccc(S(=O)(=O)N2CCN(c3nc(-c4cccs4)nc4ncccc34)CC2)cc1,inactive,,inactive
CN1CCOc2cc(S(=O)(=O)N3CCN(c4nc(-c5cccs5)nc5ccccc45)CC3)ccc21,inactive,,inactive
N#Cc1cccc(S(=O)(=O)N2CCN(c3nc(-c4cccs4)nc4ccccc34)CC2)c1,inactive,,inactive

SMILES,Activity [1],Activity [2],Activity [3]
O=S(=O)(c1ccccc1Cl)N1CCN(c2nc(-c3ccccc3)nc3ccccc23)CC1,inactive,,inactive
CN(CCN(C)c1nc(-c2cccs2)nc2ccccc12)C(=O)OC(C)(C)C,inactive,,inactive
Cc1ccc(S(=O)(=O)N2CCN(c3nc(-c4ccnnc4)nc4ccccc34)CC2)cc1,inactive,,inactive
CC(=O)N1CCN(c2nc(-c3cccs3)nc3ccccc23)CC1,inactive,,inactive
O=S(=O)(c1ccccc1)N1CCN(c2nc(-c3cccs3)nc3ccccc23)CC1,inactive,,inactive
Cc1ccc(S(=O)(=O)N2CCN(c3nc(-c4ccc(CN5CCOCC5)s4)nc4ccccc34)CC2)cc1,inactive,,inactive
Cc1ccc(S(=O)(=O)N2CCN(c3nc(-c4ccccc4)nc4ccccc34)CC2)cc1,inactive,,inactive
COc1ccc(S(=O)(=O)N2CCN(c3nc(-c4cccs4)nc4ccccc34)CC2)cc1OC,inactive,,inactive
O=S(=O)(c1ccccc1Cl)N1CCN(c2nc(-c3cccs3)nc3ccccc23)CC1,inactive,,inactive
O=S(=O)(c1cccc(C(F)(F)F)c1)N1CCN(c2nc(-c3cccs3)nc3ccccc23)CC1,inactive,,inactive
O=S(=O)(Cc1ccccc1)N1CCN(c2nc(-c3cccs3)nc3ccccc23)CC1,inactive,,inactive
c1csc(-c2nc(N3CCN(Cc4ccc5c(c4)OCCO5)CC3)c3ccccc3n2)c1,inactive,,inactive
O=S(=O)(c1ccc(OC(F)(F)F)cc1)N1CCN(c2nc(-c3cccs3)nc3ccccc23)CC1,inactive,,inactive
Cc1cccc(S(=O)(=O)N2CCN(c3nc(-c4cccs4)nc4ccccc34)CC2)c1,inactive,,inactive
CCOc1ccc(S(=O)(=O)N2CCN(c3nc(-c4ccccc4)nc4ccccc34)CC2)cc1,inactive,,inactive
CCOc1ccc(S(=O)(=O)N2CCN(c3nc(-c4ccccc4)nc4ccccc34)CC2)cc1OCC,inactive,,inactive
O=S(=O)(c1ccc(Br)cc1)N1CCN(c2nc(-c3ccccc3)nc3ccccc23)CC1,inactive,,inactive
Cc1ccc(S(=O)(=O)N(C)CCN(C)c2nc(-c3cccs3)nc3ccccc23)cc1,inactive,,inactive
Cc1ccc(S(=O)(=O)N2CCN(c3nc(-c4ncco4)nc4ccccc34)CC2)cc1,inactive,,inactive
